Laboratory results: ChEMBL document CHEMBL1133105, “Antimalarial, antitrypanosomal, and antileishmanial activities and cytotoxicity of bis(9-amino-6-chloro-2-methoxyacridines): influence of the linker” (J Med Chem, 2000)

Assays:
[1] = tested on: Trypanosoma cruzi; test: Percentage of activity against Trypanosoma cruzi at 3.13 uM; type: functional
In short: (§1)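 Mouse peritoneal macrophages, 30 000/well, infected after 24 h with about 100 000 T. cruzi trypomastigotes per well plus 2-fold drug dilutions (12.5–1.56 µM). Incubated 4 days at 37 °C, 5% CO2. Methanol-fixed, Giemsa-stained and scored microscopically as % reduction of total parasite load (free trypomastigotes plus intracellular amastigotes) versus untreated controls.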

[2] = tested on: MRC5; test: Cytotoxicity on MRC-5 cells at 3.13 uM; type: functional; settings: Homo sapiens
In short: (§2)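 MRC-5 human diploid embryonic lung cells seeded at 5 000/well, washed after 24 h, then given 2-fold drug dilutions (25, 12.5, 6.25, 3.13 µM) in RPMI + 5% FCS, final DMSO below 0.5%. Incubated 7 days at 37 °C, 5% CO2. MTT colorimetric read-out, scored as % reduction of absorbance at 540 nm versus untreated controls.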

[3] = tested on: Leishmania infantum; test: Percentage of activity against Leishmania infantum at 1.56 uM; type: functional
In short: (§3)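 Starch-stimulated mouse peritoneal macrophages, 30 000/well, infected after 24 h with spleen-derived L. infantum amastigotes (10:1) together with 2-fold drug dilutions (12.5–1.56 µM). Incubated 7 days at 37 °C, 5% CO2. Wright-stained slides scored microscopically as % reduction of total parasite load or of infected macrophages. Uninfected treated cultures judged microscopically for macrophage toxicity.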

[4] = tested on: MRC5; test: Cytotoxicity on MRC-5 cells at 12.5 uM; type: functional; settings: Homo sapiens; in short: as §2
[5] = tested on: Trypanosoma cruzi; test: Percentage of activity against Trypanosoma cruzi at 6.25 uM Concentration; type: functional; in short: as §1
[6] = tested on: Plasmodium falciparum; test: In vitro sensitivity for Plasmodium falciparum FcB1R; type: functional, organism-based
In short: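 Asynchronous P. falciparum cultures in human erythrocytes (0.5% parasitemia, 1% haematocrit) exposed to serially diluted drug for 24 h at 37 °C. [3H]hypoxanthine (0.5 µCi/well) then added for a further 24 h. Uptake compared with drug-free controls on the same plate. IC50 taken from the concentration–response curve, averaged over independent experiments. DMSO ≤0.1%.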

[7] = tested on: Trypanosoma cruzi; test: Percentage of activity against Trypanosoma cruzi at 1.56 uM; type: functional; in short: as §1
[8] = tested on: MRC5; test: Cytotoxicity on MRC-5 cells at 25 uM; type: functional; settings: Homo sapiens; in short: as §2
[9] = tested on: Leishmania infantum; test: Percentage of activity against Leishmania infantum 6.25 uM; type: functional; in short: as §3
[10] = tested on: Leishmania infantum; test: In Vitro evaluation for the percentage of activity towards Leishmania infantum at 12.5 uM Concentration; type: functional; in short: as §3
[11] = tested on: Leishmania infantum; test: Percentage of activity against Leishmania infantum at 3.13 uM; type: functional; in short: as §3
[12] = tested on: Trypanosoma cruzi; test: Percentage of activity against Trypanosoma cruzi at 12.5 uM; type: functional; in short: as §1
[13] = tested on: Trypanosoma brucei; test: Percentage of activity against Trypanosoma brucei at 6.25 uM; type: functional
In short: (§4)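 Bloodstream-form T. brucei in HMI-9 medium, 10 000 parasites/well, exposed to 12.5, 6.25, 3.13 and 1.56 µM drug for 4 days. Read-out is % inhibition of parasite multiplication. Macrophage toxicity judged on mouse primary peritoneal macrophages.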

[14] = tested on: MRC5; test: Cytotoxicity on MRC-5 cells at 6.25 uM; type: functional; settings: Homo sapiens; in short: as §2
[15] = tested on: Trypanosoma brucei; test: Percentage of activity against Trypanosoma brucei at 1.56 uM; type: functional; in short: as §4
[16] = tested on: Trypanosoma brucei; test: Percentage of activity against Trypanosoma brucei at 3.13 uM; type: functional; in short: as §4
[17] = tested on: Trypanosoma brucei; test: Percentage of activity against Trypanosoma brucei at 12.5 uM; type: functional; in short: as §4
[18] = tested on: Trypanosoma cruzi; test: Percentage of activity against Trypanosoma cruzi at 12.5 uM; Toxic upon mouse primary peritoneal macrophages; type: functional, organism-based; in short: as §1
[19] = tested on: Leishmania infantum; test: Percentage of activity against Leishmania infantum at 12.5 uM Concentration; Toxic upon mouse primary peritoneal macrophages; type: functional, organism-based; in short: as §3
[20] = tested on: Trypanosoma cruzi; test: In Vitro evaluation for the percentage of activity towards Trypanosoma cruzi at 6.25 uM Concentration; Toxic upon mouse primary peritoneal macrophages; type: functional, organism-based; in short: as §1
[21] = tested on: Leishmania infantum; test: Percentage of activity against Leishmania infantum at 6.25 uM; Toxic upon mouse primary peritoneal macrophages; type: functional, organism-based; in short: as §3

| IC50 [6] | SMILES | Reduction of T. cruzi parasite load [1] | cytotoxicity at 3.13 µM [2] | Antileishmanial activity (% reduction of parasite load) [3] | cytotoxicity at 12.5 µM [4] | Reduction of T. cruzi parasite load [5] | Parasite load reduction [7] | cytotoxicity at 25 µM [8] | Antileishmanial activity (% reduction of parasite load) [9] | Percent inhibition of Leishmania infantum [10] | Percent antileishmanial activity (reduction of parasite load) [11] | T. cruzi parasite load reduction [12] | Inhibition of parasite multiplication [13] | cytotoxicity at 6.25 µM [14] | Percent inhibition of parasite multiplication [15] | Parasite growth inhibition [16] | Inhibition of parasite multiplication [17] | Cytotoxicity [18] | Cytotoxicity [19] | Cytotoxicity [21] | other results |
| --- | --- | --- | --- | --- | --- | --- | --- | --- | --- | --- | --- | --- | --- | --- | --- | --- | --- | --- | --- | --- | --- |
| 0.109 µM | COc1ccc2nc3cc(Cl)ccc3c(NCCN(CCNc3c4ccc(Cl)cc4nc4ccc(OC)cc34)C(=O)C(C)NC(=O)OC(C)(C)C)c2c1 (configuration not stated) | 0% | 0% | 0% | 0% | 40% | 0% | 100% | 60% | 90% | 20% | 60% | 100% | 0% | 99% | 100% | 100% | – | – | – | – |
| 0.247 µM | COc1ccc2nc3cc(Cl)ccc3c(NCCCN(CCCNc3c4ccc(Cl)cc4nc4ccc(OC)cc34)C(=O)C(CO)NC(=O)OC(C)(C)C)c2c1 (configuration not stated) | 0% | 0% | 0% | 0% | 20% | 0% | 0% | 0% | 40% | 0% | 80% | 100% | 0% | 100% | 100% | 100% | – | – | – | – |
| 0.016 µM | COc1ccc2nc3cc(Cl)ccc3c(NCCCCCCNc3c4ccc(Cl)cc4nc4ccc(OC)cc34)c2c1 | 0% | 20% | 0% | 90% | 40% | 0% | 100% | 0% | 40% | 0% | 70% | 100% | 80% | 90% | 99% | 100% | – | – | – | – |
| 0.27 µM | COc1ccc2nc3cc(Cl)ccc3c(NCCCN(CCCNc3c4ccc(Cl)cc4nc4ccc(OC)cc34)C(=O)CCC(=O)O)c2c1 | 0% | 0% | 0% | 0% | 0% | 0% | 0% | 0% | 0% | 0% | 0% | 95% | 0% | 60% | 80% | 100% | – | – | – | – |
| 0.092 µM | COc1ccc2nc3cc(Cl)ccc3c(NCCCN(CCCNc3c4ccc(Cl)cc4nc4ccc(OC)cc34)C(=O)CNC(=O)OC(C)(C)C)c2c1 | 0% | 0% | 0% | 100% | 40% | 0% | 100% | 60% | 80% | 40% | 80% | 100% | 20% | 100% | 100% | 100% | – | – | – | – |
| > 0.5 µM | COc1ccc2nc3cc(Cl)ccc3c(NCCCN(CCCNc3c4ccc(Cl)cc4nc4ccc(OC)cc34)C(=O)C(N)CN)c2c1 (configuration not stated) | 40% | 0% | 0% | 0% | – | 0% | 0% | – | – | 0% | – | 100% | 0% | 99% | 100% | – | Toxic | Toxic | Toxic | Cytotoxicity [20]: Toxic |
| 0.307 µM | COc1ccc2nc3cc(Cl)ccc3c(NCCCN(CCCNc3c4ccc(Cl)cc4nc4ccc(OC)cc34)C(=O)C(CN)NC(=O)OC(C)(C)C)c2c1 (configuration not stated) | 40% | 0% | 0% | 37% | – | 0% | 39% | – | – | 0% | – | 100% | 0% | 99% | 100% | – | Toxic | Toxic | Toxic | Cytotoxicity [20]: Toxic |
| 0.232 µM | COc1ccc2nc3cc(Cl)ccc3c(NCCCN(CCCNc3c4ccc(Cl)cc4nc4ccc(OC)cc34)C(=O)C(C)NC(=O)OCC3c4ccccc4-c4ccccc43)c2c1 (configuration not stated) | 0% | 100% | 0% | 100% | – | 0% | 100% | – | – | 40% | – | 100% | 100% | 100% | 100% | 100% | Toxic | Toxic | Toxic | Cytotoxicity [20]: Toxic |
| > 0.5 µM | COc1ccc2nc3cc(Cl)ccc3c(NCCCN(CCCNc3c4ccc(Cl)cc4nc4ccc(OC)cc34)C(=O)C(CC(=O)O)NC(=O)OC(C)(C)C)c2c1 (configuration not stated) | 0% | 0% | 0% | 0% | 0% | 0% | 0% | 0% | 0% | 0% | 80% | 100% | 0% | 100% | 100% | 100% | – | – | – | – |
| 0.44 µM | COc1ccc2nc3cc(Cl)ccc3c(NCCCN(CCCNc3c4ccc(Cl)cc4nc4ccc(OC)cc34)C(=O)CNC(=O)C(C)NC(=O)OC(C)(C)C)c2c1 (configuration not stated) | 0% | 31% | 0% | 71% | 40% | 0% | 100% | – | – | 0% | – | 100% | 41% | 100% | 100% | – | Toxic | Toxic | Toxic | – |
